# Assay outcomes (PubChem)
# TAAR1 antag = human TAAR1 antagonists, primary screen, Fluo-8 calcium fluorescence, CHO RD-HGA16 cells; 1.5% of 360,000 active; AID 624466, 2012; inhibition, % at 3 µM; antagonist; Trace amine-associated receptor 1 (Homo sapiens), Q96RJ0;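 active = inhibition above a per-plate cutoff, the mean inhibition of test compounds on that plate plus 3 SD, cut at about 49% in these data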
# Target sequence (Q96RJ0 whole entry, looked up): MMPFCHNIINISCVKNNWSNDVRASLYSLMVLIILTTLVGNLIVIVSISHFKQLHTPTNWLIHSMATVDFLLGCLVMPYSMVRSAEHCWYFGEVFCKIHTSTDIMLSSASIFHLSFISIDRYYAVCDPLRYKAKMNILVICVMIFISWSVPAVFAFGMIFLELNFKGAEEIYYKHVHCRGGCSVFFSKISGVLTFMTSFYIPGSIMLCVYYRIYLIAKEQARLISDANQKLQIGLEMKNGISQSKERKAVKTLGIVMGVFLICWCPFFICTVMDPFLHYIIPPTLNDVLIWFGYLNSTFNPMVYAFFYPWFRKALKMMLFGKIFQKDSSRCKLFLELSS
#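 Test system: CHO RD-HGA16 cells bearing hTAAR1 | Reagent: β-PEA, EC80 | Compound dosing: 3 µM, single point | Schedule: Dye loading 75 min at 37 °C, then 30 min room temperature | Signal: Calcium fluorescence with Fluo-8 | Evaluation: Percent inhibition of PEA-evoked calcium signal, max/basal emission ratio | Control set: DMSO-only wells and EC80 β-PEA-stimulated wells | Repeats: Singlicate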
# m5-HT2A agonist = mouse Htr2a agonists via beta-arrestin recruitment, primary screen, cell-based, luminescence; 5-hydroxytryptamine receptor 2A (Mus musculus), P35363; CHO-K1 mHTR2A beta-arrestin complementation; percent of 30 µM serotonin response; activation, % at 7.6 µM; 0.66% of 360,000 active;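 active = activation above a run cutoff, the mean activation of all tested compounds plus 3 SD, cut at about 14% in these data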
# TAAR1 agonist = human TAAR1 agonists, primary screen, Fluo-8 calcium fluorescence, CHO RD-HGA16 cells; Trace amine-associated receptor 1 (Homo sapiens), Q96RJ0; vehicle wells 0%, saturating PEA agonist 100%; activation, % at 3 µM; 0.99% of 360,000 active; AID 624467, 2012;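 active = activation above the mean activation of all test compounds in the run plus 3 SD, cut at about 38% in these data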
#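 Test system: RD-HGA16 (CHO) cells co-expressing Gα16 and hTAAR1; dosing: one-point dosing at 3 µM (nominal); timing: 17-24 h seeding, 75 min 37 °C dye, 30 min RT; signal: kinetic Fluo-8 calcium fluorescence; read-out basis: % activation relative to PEA EC100 response; controls: DMSO and PEA EC100; replicates: n 1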
# MC4R antag cAMP = MC4R antagonists of cAMP signaling, primary screen, cell-based, TR-FRET, antagonist arm of biased-ligand search; Melanocortin receptor 4 (Homo sapiens), P32245; MC4R-expressing cells, MTII-stimulated cAMP, LANCE TR-FRET; inhibition, % at 6.5 µM; 0.48% of 360,000 active;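 active = inhibition above its plate's cutoff, the mean of tested wells on that plate plus 3 SD, cut at about 29% in these data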
# Target sequence (P32245 whole entry, looked up): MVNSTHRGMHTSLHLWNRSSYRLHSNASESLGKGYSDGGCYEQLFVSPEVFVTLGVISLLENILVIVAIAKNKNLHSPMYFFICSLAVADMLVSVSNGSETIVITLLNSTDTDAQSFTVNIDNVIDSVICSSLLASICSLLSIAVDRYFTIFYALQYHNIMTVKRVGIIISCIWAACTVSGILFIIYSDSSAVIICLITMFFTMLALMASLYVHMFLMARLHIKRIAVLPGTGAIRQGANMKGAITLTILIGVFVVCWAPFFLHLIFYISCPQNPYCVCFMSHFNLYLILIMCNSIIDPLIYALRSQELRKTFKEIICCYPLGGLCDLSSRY
#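 Material: U2OS-MC4R stable cell line | Reagent: Melanotan II challenge after compound preincubation | Doses: One concentration, 6.5 µM nominal | Incubation: 30-min compound preincubation, 1-h Melanotan II challenge, 1-h detection, room temperature | Signal: TR-FRET cAMP assay | Replicates: One well per compound, no replicates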
# Beta2AR agonist = beta2AR agonists driving receptor internalization, primary screen, cell-based, FAP fluorogen, flow cytometry | response, % (concentration not given with the values) | AID 504454, 2011 | Am2.2-beta2AR cells | 0.43% of 340,000 active | Beta-2 adrenergic receptor (Homo sapiens), P07550;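 active = response above a set limit, near 3 SD of response in nonfluorescent compounds, cut at about 42% in these data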
# MC4R ag barr = MC4R agonists recruiting beta-arrestin, primary screen, cell-based, luminescence, agonist arm of biased-ligand search | U2OS MC4R beta-arrestin complementation; percent of melanotan II response, DMSO zero | Melanocortin receptor 4 (Homo sapiens), P32245 | 0.98% of 360,000 active | activation, % at 8.9 µM;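 active = activation above a per-plate cutoff, the mean activation of sample wells on that plate plus 3 SD, cut at about 8% in these data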
# TAAR1 nonsel count = nonselective antagonists in TAAR1 counter-screen cells, counter-screen for hTAAR1 antagonist project, cell-based, fluorescence, calcium; shares compounds with TAAR1 antag; counterscreen cell line, antagonist mode; inhibition, % at 3 µM; 77% of 2,400 active; AID 651780, 2012; in the data active = inhibition above about 22%;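 also: CHO-Ga16 host cells stimulated with ATP at an EC80 level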
# TAAR1 ant conf = human TAAR1 antagonists, retest of hits, confirmation, cell-based, fluorescence. shares compounds with TAAR1 antag. TAAR1-expressing cells, fluorescence antagonist read-out. inhibition, % at 3 µM. 40% of 2,400 active. AID 651785, 2012; in the data active = inhibition above about 49%;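 also: CHO-Ga16 host cells challenged with agonist PEA near its EC80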
# Ga16 nonsel ag = calcium activation in Ga16-expressing cells, counter-screen for TAAR1 antagonist project, cell-based, fluorescence; shares compounds with TAAR1 antag; agonist counterscreen; activation, % at 3 µM; 18% of 2,400 active; AID 651953, 2012; in the data active = activation above about 12%
# TAAR1 ag counter = TAAR1 activation by candidate antagonists – cell-based, fluorescence, counter-screen for TAAR1 antagonist project; shares compounds with TAAR1 antag; 2% of 2,400 active; hTAAR1 cell line, agonist mode; activation, % at 3 µM; AID 651955, 2012; in the data active = activation above about 37%;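 also: CHO cells stably expressing TAAR1 with calcium dye readout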
# Hits are given with their value; 0 = inactive; - = no result shown. Most compounds without a hit are left out; they make up all but 4.3% or so of the library.
SMILES,TAAR1 antag,m5-HT2A agonist,TAAR1 agonist,MC4R antag cAMP,Beta2AR agonist,MC4R ag barr,TAAR1 nonsel count,TAAR1 ant conf,Ga16 nonsel ag,TAAR1 ag counter
COc1cc(OC)cc(C(=O)Nc2cccc(NC(=O)c3cc(OC)cc(OC)c3)n2)c1,75.4,0,0,0,0,0,27.5,49.2,0,0
COc1cccc(C(=O)Nc2ccc(C(=O)c3ccccc3)cc2)c1,66.9,0,0,0,0,0,32.2,0,0,0
COCCNC(=O)c1cc2ncc(Br)cn2n1,0,0,0,0,0,0,-,-,-,-
O=C(CCCOc1ccc(Br)cc1)Nc1ccc(S(=O)(=O)N2CCOCC2)cc1,0,0,0,0,0,0,-,-,-,-
COc1ccc(S(=O)(=O)Nc2c(NC3CCCCC3)c3ccccc3oc2=O)cc1OC,51,0,0,0,0,0,0,0,0,0
O=C(Nc1ccc(-c2cn3ccsc3n2)cc1)C1COc2ccccc2O1 (configuration not stated),59.6,0,0,0,0,0,37.9,56.4,15.3,0
COc1cccc(OC)c1C(=O)Nc1cc(C)nn1-c1nc2ccccc2[nH]1,69.2,0,0,0,0,0,28.3,48.9,0,0
N#CC1=C(N)NC(SCC(=O)c2ccccc2)=C(C#N)C12CCCC2,55.8,0,0,0,0,0,33.5,0,13.0,0
COC(=O)C1=C(C)N(Cc2ccccc2C(F)(F)F)C(=NCc2cccc(C(F)(F)F)c2)NC1c1ccc(F)cc1 (configuration not stated),0,-,0,-,-,-,-,-,-,-
c1cn2c(NC3CCCCC3)c(-c3ccc(SC4CCCCC4)cc3)nc2cn1,0,0,0,0,0,0,-,-,-,-
O=C(c1c(F)cccc1F)N1CCCC(c2nc(-c3ccc(F)cc3)no2)C1 (configuration not stated),0,0,0,0,0,0,-,-,-,-
CC(=O)Nc1cccc(-c2ccnc3c2CC(C)(C(=O)NCc2ccc(F)c(F)c2)O3)c1 (configuration not stated),0,0,0,0,-,0,-,-,-,-
CSc1cccc(CN2CCCC(CNC(=O)c3ccco3)C2)c1 (configuration not stated),0,0,0,0,0,0,-,-,-,-
COc1ccc(Cl)cc1C(=O)OCC(=O)Nc1sccc1C(N)=O,56.7,0,0,0,0,0,25.8,49.6,0,0
COc1ccc(OC)c(NC(=O)Cc2csc(NC(=O)Nc3ccccc3OC)n2)c1,65,0,0,0,0,0,39,54,0,0
COc1ccc(Br)cc1CN1CCN(S(=O)(=O)Cc2ccccc2)CC1,56,0,0,0,0,0,0,0,0,0
O=C(Nc1cc(=O)c2ccccc2o1)N1CCOCC1,63.9,0,0,0,0,0,0,0,0,0
CC1CCN(CCNC(=O)C2CCCN(S(=O)(=O)c3cccc4nsnc34)C2)CC1 (configuration not stated),0,0,0,0,0,0,-,-,-,-
COc1ccccc1CCn1cnc(-c2ccccc2F)c1CC(C)C,0,-,0,-,-,-,-,-,-,-
O=C(Nc1nc(-c2ccccc2)cs1)c1ccccc1NS(=O)(=O)c1ccc(F)cc1,70,0,0,0,0,0,58,68,0,0
Nc1cc(Cl)ccc1C(=O)OCC(=O)N1CCCCCC1,103,0,0,0,0,0,0,0,0,0
O=C(O)C1Cc2c([nH]c3ccccc23)C(c2ccc3c(c2)OCO3)N1 (configuration not stated),0,0,0,0,0,0,-,-,-,-
COC(=O)[C@]12CCCCC=C1N(Cc1ccc3c(c1)OCO3)C(=O)[C@H](CC(=O)N1CCSCC1)C2,67,0,0,-,-,-,26,0,0,0
CCCCN1C(=O)c2ccc(C(=O)Nc3ccc(C)c(S(=O)(=O)N(C)C)c3)cc2C1=O,68,0,0,0,0,0,50,54,13,0
NC(CSCc1ccccc1Cl)C(=O)O (configuration not stated),0,0,0,0,0,0,-,-,-,-
SMILES,TAAR1 antag,m5-HT2A agonist,TAAR1 agonist,MC4R antag cAMP,Beta2AR agonist,MC4R ag barr,TAAR1 nonsel count,TAAR1 ant conf,Ga16 nonsel ag,TAAR1 ag counter
N#CCc1ccc(NC(=O)c2ccc(S(=O)(=O)N3CCCC3)cc2)cc1,57,0,0,0,0,0,30,54,15,0
O=C(N[C@@H](Cc1cccnc1)C(=O)N1CCC[C@H]1C(=O)NC1CCCC1)c1cccs1,0,-,0,-,-,-,-,-,-,-
C[C@@H]1CN(c2ccc(N3CCN(C(=O)OC(C)(C)C)C[C@@H]3C)cc2C#N)C[C@H](C)O1,0,-,0,-,-,-,-,-,-,-
COc1ccc(C(C)=O)cc1Cn1c(C)c(C(=O)NCCC#N)sc1=O,0,0,0,0,-,0,-,-,-,-
Cc1ccc(Nc2nnc(SC3CCOC3=O)s2)cc1 (configuration not stated),0,0,0,0,0,0,-,-,-,-
COc1ccc(-c2ncn(CCc3ccccc3OC)c2CC(C)C)cc1,0,-,0,-,-,-,-,-,-,-
O=C(Nc1nccs1)c1cc(-c2ccccc2)nc2ccccc12,66,0,0,0,0,0,28,54,0,0
Cc1cccc(NC(=O)CN2C(=O)S/C(=C\c3ccc(O)c([N+](=O)[O-])c3)C2=O)c1,0,0,0,0,0,0,-,-,-,-
Cc1ccc(S(=O)(=O)N2CCOCC2)cc1NC(=O)COc1ccc(C(=O)c2ccccc2)cc1,81.5,0,0,0,0,0,36.9,58.6,13.7,0
